The record followed here is ChEMBL document CHEMBL1143681, “Bifunctional [2',6'-dimethyl-L-tyrosine1]endomorphin-2 analogues substituted at position 3 with alkylated phenylalanine derivatives yield potent mixed mu-agonist/delta-antagonist and dual mu-agonist/delta-agonist opioid ligands” (J Med Chem, 2007).

Broadly, the Ki is a measure of affinity in units of concentration, obtained from inhibition or displacement. A word on the IC50: it is the concentration that inhibits the measured activity by half.

Each structure is given as a SMILES string. Where a SMILES comes first, the peptide text is derived from it. [ ]: non-standard residue; d: D form. Dmt = Cc1cc(O)cc(C)c1C[C@H](N)C(=O)O

Experiment [1] concerns the target Delta-type opioid receptor (Rattus norvegicus, UniProt P33533). As to the kind of experiment: Displacement of [3H]deltorphin 2 from delta opioid receptor in Sprague-Dawley rat brain P2 synaptosome membrane. Format: tissue-based. In general terms: Loss of bound radioactivity is the signal in a displacement assay; it reports binding, not function.
Experiment [2] has as its target Mu-type opioid receptor (Rattus norvegicus, UniProt P33535). Put plainly: Displacement of [3H]DAMGO from mu opioid receptor in Sprague-Dawley rat brain P2 synaptosome membrane. Format: tissue-based. A digest of the protocol:
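Competition binding at equilibrium (2.5 h, 22 °C) on Sprague-Dawley rat (150–160 g) brain P2 synaptosomes, preincubated 60 min at 22 °C to remove endogenous opioids. Radioligands: 3.5 nM [3H]DAMGO (μ) or 1.9 nM [3H]deltorphin-II (δ); nonspecific with 2 µM unlabeled peptide. GF/C filtration; duplicates, 5–8 doses, several preparations. Ki by Cheng-Prusoff (Kd 3.5 nM DAMGO, 1.4 nM deltorphin-II).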

The target of experiment [3] is Opioid receptors; mu & delta (Rattus norvegicus) (UniProt P33533+P33535). Put plainly: Selectivity for mu opioid receptor over delta opiod receptor in Sprague-Dawley rat brain P2 synaptosome membrane. The format is tissue-based.
For experiment [4], the target named is T1, Delta-type opioid receptor (Mus musculus, UniProt P32300). As to the kind of experiment: Agonist activity at delta opioid receptor in mouse vas deferens assessed as inhibition of electrically-stimulated muscle contraction. The format is functional, tissue-based. A digest of the protocol:
(§1)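 Isolated tissue: myenteric plexus longitudinal muscle strips (2–3 cm) from small intestine of male Hartley guinea pigs (μ), or single mouse vas deferens (δ), in organ baths with balanced salt solution, pH 7.5. Inhibition of electrically evoked contraction; IC50 (nM) from dose-response curves, mean ± SE of five to six separate assays.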

The target in experiment [5] is Mu-type opioid receptor (Cavia porcellus, UniProt P97266). Put plainly: Agonist activity at mu opioid receptor in Hartley guinea pig ileum assessed as inhibition of electrically-stimulated muscle contraction. Format: functional, tissue-based. In outline:
as §1

Experiment [6] addresses Kappa-type opioid receptor (Cavia porcellus, UniProt P41144). As to the kind of experiment: Displacement of [3H]U-69593 from kappa opioid receptor in Hartley guinea pig cerebellum P2 synaptosome membrane. The format is tissue-based.
Experiment [7] has as its target Delta-type opioid receptor (Mus musculus) (UniProt P32300). Put plainly: Agonist activity at delta opioid receptor in mouse vas deferens assessed as inhibition of electrically-stimulated muscle contraction at 10000 nM. Format: functional, tissue-based. Also noted: scale not given: the % may be the effect or the level left. In outline:
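Mouse vas deferens in organ bath, physiological buffer pH 7.5; maximal inhibition of electrically evoked contraction recorded at 10,000 nM.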

The target of experiment [8] is T1, Delta-type opioid receptor. Put plainly: Antagonist activity at delta opioid receptor in mouse vas deferens assessed as inhibition of deltorphin 2-induced response. The format is functional, tissue-based. Conditions: read-out: pA2 (converted). In outline: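 Single mouse vas deferens in organ bath, pH 7.5 buffer; δ antagonism measured against deltorphin II-induced inhibition of electrically evoked contraction. pA2 from Schild plot: negative log molar concentration needed to double deltorphin II concentration for the original response.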

Kappa-type opioid receptor, sequence (P41144 whole entry): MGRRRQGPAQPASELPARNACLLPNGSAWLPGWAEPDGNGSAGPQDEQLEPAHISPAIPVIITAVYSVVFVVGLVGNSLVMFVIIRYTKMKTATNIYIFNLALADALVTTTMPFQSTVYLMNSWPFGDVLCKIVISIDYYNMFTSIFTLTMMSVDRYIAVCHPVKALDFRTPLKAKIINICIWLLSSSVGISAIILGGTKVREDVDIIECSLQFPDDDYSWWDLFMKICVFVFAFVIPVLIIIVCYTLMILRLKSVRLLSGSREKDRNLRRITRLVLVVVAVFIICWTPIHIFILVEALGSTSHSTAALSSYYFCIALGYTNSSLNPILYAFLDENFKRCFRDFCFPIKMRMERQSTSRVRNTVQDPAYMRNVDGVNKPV
Opioid receptors; mu & delta (Rattus norvegicus), sequence (P33533 whole entry, looked up): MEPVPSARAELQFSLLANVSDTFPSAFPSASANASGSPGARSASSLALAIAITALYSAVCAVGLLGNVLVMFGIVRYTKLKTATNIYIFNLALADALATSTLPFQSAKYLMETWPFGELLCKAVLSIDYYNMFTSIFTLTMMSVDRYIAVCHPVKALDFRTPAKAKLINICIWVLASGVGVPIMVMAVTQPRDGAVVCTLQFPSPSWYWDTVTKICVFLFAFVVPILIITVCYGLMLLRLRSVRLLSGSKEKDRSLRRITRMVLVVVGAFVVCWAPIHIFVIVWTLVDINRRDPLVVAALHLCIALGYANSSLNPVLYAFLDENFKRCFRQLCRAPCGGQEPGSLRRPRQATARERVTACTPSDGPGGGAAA
Opioid receptors; mu & delta (Rattus norvegicus), sequence (P33535 whole entry, looked up): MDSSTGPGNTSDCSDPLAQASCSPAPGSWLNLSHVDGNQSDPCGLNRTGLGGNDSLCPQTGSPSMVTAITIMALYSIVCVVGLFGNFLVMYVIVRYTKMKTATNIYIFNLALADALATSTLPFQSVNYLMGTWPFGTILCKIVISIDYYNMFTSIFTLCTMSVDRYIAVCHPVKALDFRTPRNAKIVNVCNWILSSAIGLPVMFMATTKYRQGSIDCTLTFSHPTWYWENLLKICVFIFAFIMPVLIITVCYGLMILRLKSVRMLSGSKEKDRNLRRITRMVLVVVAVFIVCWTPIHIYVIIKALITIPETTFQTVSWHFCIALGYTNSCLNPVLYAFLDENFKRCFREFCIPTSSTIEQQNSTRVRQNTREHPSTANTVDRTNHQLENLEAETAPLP
Delta-type opioid receptor (Rattus norvegicus, UniProt P33533), sequence (P33533 whole entry): as the sequence (P33533 whole entry, looked up) above
Mu-type opioid receptor (Rattus norvegicus, UniProt P33535), sequence (P33535 whole entry): as the sequence (P33535 whole entry, looked up) above
T1 sequence (P32300 whole entry): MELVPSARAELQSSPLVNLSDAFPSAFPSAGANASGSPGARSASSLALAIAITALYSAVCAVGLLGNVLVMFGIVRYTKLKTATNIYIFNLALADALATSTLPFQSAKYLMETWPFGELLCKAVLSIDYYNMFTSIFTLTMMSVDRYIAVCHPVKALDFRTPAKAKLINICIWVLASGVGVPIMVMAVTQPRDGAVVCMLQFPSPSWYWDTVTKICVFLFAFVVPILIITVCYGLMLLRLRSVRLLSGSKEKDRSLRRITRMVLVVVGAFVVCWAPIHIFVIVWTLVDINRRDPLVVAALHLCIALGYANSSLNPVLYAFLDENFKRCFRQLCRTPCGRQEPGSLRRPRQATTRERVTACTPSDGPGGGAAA
Delta-type opioid receptor (Mus musculus), sequence (P32300 whole entry): as above
Mu-type opioid receptor (Cavia porcellus, UniProt P97266), sequence (P97266 whole entry): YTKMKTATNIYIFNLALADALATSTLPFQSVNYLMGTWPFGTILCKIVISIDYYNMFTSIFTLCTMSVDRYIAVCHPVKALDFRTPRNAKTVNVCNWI

With `Cc1cccc(C)c1C[C@H](NC(=O)[C@@H]1CCCN1C(=O)[C@@H](N)Cc1ccc(O)cc1)C(=O)N[C@@H](Cc1ccccc1)C(N)=O`, the Ki is 1440 nM in experiment [1], 0.044 nM in experiment [2] and above 4000 nM in experiment [6]. The Ratio Ki in experiment [3] amounted to 32700. In addition, the IC50 was 1.39 nM in experiment [4] and 0.38 nM in experiment [5].
Turning to `Cc1cc(C)cc(C[C@H](NC(=O)[C@@H]2CCCN2C(=O)[C@@H](N)Cc2c(C)cc(O)cc2C)C(=O)N[C@@H](Cc2ccccc2)C(N)=O)c1`, the Ki in experiment [1] stood at 11.6 nM; in experiment [2], 0.11 nM; in experiment [6], 830 nM. In experiment [7], the Activity was above 7.1%. In addition, the Ratio Ki in experiment [3] was found to be 105. Also, the IC50 is above 10000 nM in experiment [4] and 14.4 nM in experiment [5]. For the same molecule, the Kb in experiment [8] is 170 nM.
Consider `Cc1ccccc1C[C@H](NC(=O)[C@@H]1CCCN1C(=O)[C@@H](N)Cc1ccc(O)cc1)C(=O)N[C@@H](Cc1ccccc1)C(N)=O`, for which the figures for the inhibitory constant (Ki) in experiment [1] and in experiment [2] were 1740 nM and 0.22 nM, respectively. The Ratio Ki in experiment [3] worked out at 7880. The results for the IC50 in experiment [4] and in experiment [5] were 15.7 nM and 1.33 nM, respectively.
Consider `Cc1cc(O)cc(C)c1C[C@H](N)C(=O)N1CCC[C@H]1C(=O)N[C@@H](Cc1c(C)cccc1C(C)C)C(=O)N[C@@H](Cc1ccccc1)C(N)=O`, for which the Ki in experiment [1] turned out to be 4.61 nM; in experiment [2], 0.32 nM; in experiment [6] it was 205 nM. Also, the Ratio Ki in experiment [3] amounted to 14. The concentration for half-maximal inhibition (IC50) is 5.56 nM in experiment [4] and 0.2 nM in experiment [5].
For the molecule `Cc1cc(O)cc(C)c1C[C@H](NC(=O)[C@@H]1CCCN1C(=O)[C@@H](N)Cc1c(C)cc(O)cc1C)C(=O)N[C@@H](Cc1ccccc1)C(N)=O` (H-[Dmt]P[Dmt]F-NH2), the Ki in experiment [1] came out at 80.8 nM; in experiment [2] it was 0.092 nM; in experiment [6], 998 nM. Moreover, the results for the concentration for half-maximal inhibition (IC50) in experiment [4] and in experiment [5] were above 10000 nM and 1.94 nM, respectively. The Kb in experiment [8] was 87.1 nM.
`Cc1cc(C)cc(C[C@H](NC(=O)[C@@H]2CCCN2C(=O)[C@@H](N)Cc2ccc(O)cc2)C(=O)N[C@@H](Cc2ccccc2)C(N)=O)c1`: the figures for the Ki in experiment [1] and in experiment [2] were 3450 nM and 6.19 nM, respectively. Also, in experiment [7], the Activity was above 8%. Moreover, the Ratio Ki in experiment [3] turned out to be 558. For the same molecule, the results for the half-inhibitory concentration (IC50) in experiment [4] and in experiment [5] were above 10000 nM and 389 nM, respectively.
On to `Cc1cccc(C(C)C)c1C[C@H](NC(=O)[C@@H]1CCCN1C(=O)[C@@H](N)Cc1ccc(O)cc1)C(=O)N[C@@H](Cc1ccccc1)C(N)=O`, for which the Ki in experiment [1] stood at 543 nM; in experiment [2] it was 0.45 nM. Further, the Ratio Ki in experiment [3] amounted to 1220. Besides, the IC50 in experiment [5] stood at 2.74 nM.
`Cc1cc(C)c(C[C@H](NC(=O)[C@@H]2CCCN2C(=O)[C@@H](N)Cc2ccc(O)cc2)C(=O)N[C@@H](Cc2ccccc2)C(N)=O)c(C)c1`: the Ki in experiment [1] is 1360 nM; in experiment [2], 0.44 nM. In addition, the Activity in experiment [7] is above 36.2%. The Ratio Ki in experiment [3] stood at 3090. Further, the IC50 in experiment [4] was above 10000 nM; in experiment [5], 1.9 nM.
For the molecule `CCc1cccc(C)c1C[C@H](NC(=O)[C@@H]1CCCN1C(=O)[C@@H](N)Cc1ccc(O)cc1)C(=O)N[C@@H](Cc1ccccc1)C(N)=O`, the Ki in experiment [1] turned out to be 491 nM; in experiment [2], 0.46 nM. For the same molecule, the Ratio Ki in experiment [3] is 1070. Further, the half-inhibitory concentration (IC50) is 277 nM in experiment [4] and 2.35 nM in experiment [5].
Turning to `CCc1cccc(C)c1C[C@H](NC(=O)[C@@H]1CCCN1C(=O)[C@@H](N)Cc1c(C)cc(O)cc1C)C(=O)N[C@@H](Cc1ccccc1)C(N)=O`, the values for the Ki in experiment [1], in experiment [2] and in experiment [6] were 3.03 nM, 0.21 nM and 278 nM, respectively. In addition, the Ratio Ki in experiment [3] turned out to be 14. The IC50 in experiment [4] turned out to be 0.51 nM; in experiment [5], 0.17 nM.
Regarding `Cc1cc(O)cc(C)c1C[C@H](N)C(=O)N1CCC[C@H]1C(=O)N[C@@H](Cc1ccccc1)C(=O)N[C@@H](Cc1ccccc1)C(N)=O`, the results for the Ki in experiment [1], in experiment [2] and in experiment [6] were 99.2 nM, 0.26 nM and 489 nM, respectively. The Ratio Ki in experiment [3] was 382. Also, the 50% inhibitory concentration (IC50) in experiment [4] amounted to 0.59 nM; in experiment [5], 0.26 nM.
Consider `Cc1ccccc1C[C@H](NC(=O)[C@@H]1CCCN1C(=O)[C@@H](N)Cc1c(C)cc(O)cc1C)C(=O)N[C@@H](Cc1ccccc1)C(N)=O`, for which the Ki in experiment [1] stood at 4.61 nM; in experiment [2], 0.18 nM; in experiment [6], 176 nM. The Activity in experiment [7] amounted to 0%. Besides, in experiment [3], the Ratio Ki is 26. The IC50 in experiment [4] was above 10000 nM; in experiment [5], 0.16 nM. For the same molecule, the Kb in experiment [8] was 257 nM.
Consider `Cc1cc(O)ccc1C[C@H](NC(=O)[C@@H]1CCCN1C(=O)[C@@H](N)Cc1ccc(O)cc1)C(=O)N[C@@H](Cc1ccccc1)C(N)=O`, for which the Ratio Ki in experiment [3] was 1150.
For the molecule `Cc1cc(O)cc(C)c1C[C@H](NC(=O)[C@@H]1CCCN1C(=O)[C@@H](N)Cc1ccc(O)cc1)C(=O)N[C@@H](Cc1ccccc1)C(N)=O` (H-YP[Dmt]F-NH2), the inhibition constant Ki was found to be 3020 nM in experiment [1] and 2.63 nM in experiment [2]. Further, the values for the IC50 in experiment [4] and in experiment [5] were 978 nM and 541 nM, respectively.
Consider `Cc1cc(C)c(C[C@H](NC(=O)[C@@H]2CCCN2C(=O)[C@@H](N)Cc2c(C)cc(O)cc2C)C(=O)N[C@@H](Cc2ccccc2)C(N)=O)c(C)c1`, for which the Ki in experiment [1] stood at 1.83 nM; in experiment [2] it was 0.18 nM; in experiment [6] it was 172 nM. In addition, in experiment [7], the Activity was above 22.2%. For the same molecule, in experiment [3], the Ratio Ki turned out to be 10. The IC50 in experiment [4] was above 10000 nM; in experiment [5], 0.21 nM. For the same molecule, the Kb in experiment [8] is 0.891 nM.
With `Cc1cccc(C)c1C[C@H](NC(=O)[C@@H]1CCCN1C(=O)[C@@H](N)Cc1c(C)cc(O)cc1C)C(=O)N[C@@H](Cc1ccccc1)C(N)=O`, the Ki in experiment [1] was 2.27 nM; in experiment [2], 0.069 nM; in experiment [6] it was 94.2 nM. Also, in experiment [3], the Ratio Ki amounted to 33. Moreover, the IC50 in experiment [5] was 0.12 nM. In addition, the Kb in experiment [8] is 7.08 nM.
With `Cc1cc(O)ccc1C[C@H](NC(=O)[C@@H]1CCCN1C(=O)[C@@H](N)Cc1c(C)cc(O)cc1C)C(=O)N[C@@H](Cc1ccccc1)C(N)=O`, the Activity in experiment [7] was below 1%. Moreover, in experiment [3], the Ratio Ki came out at 878.
